# Hits are enriched below; roughly 0.64% of the tested compounds scored in any of these assays.
# TNAP inh hiacc = blocks human TNAP under high phosphate acceptor concentration; P05186; inhibition, % at 20 µM; 0.03% of 200,000 active; purified TNAP, CDP-star luminescence, 1 M DEA;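 active means over 50% inhibition of tissue-nonspecific alkaline phosphatase at 20 µM in the single-dose screen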;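 further: plate controls were DMSO wells for no effect and EDTA-quenched wells as full inhibition for full effect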
# Target sequence (P05186 whole entry, looked up): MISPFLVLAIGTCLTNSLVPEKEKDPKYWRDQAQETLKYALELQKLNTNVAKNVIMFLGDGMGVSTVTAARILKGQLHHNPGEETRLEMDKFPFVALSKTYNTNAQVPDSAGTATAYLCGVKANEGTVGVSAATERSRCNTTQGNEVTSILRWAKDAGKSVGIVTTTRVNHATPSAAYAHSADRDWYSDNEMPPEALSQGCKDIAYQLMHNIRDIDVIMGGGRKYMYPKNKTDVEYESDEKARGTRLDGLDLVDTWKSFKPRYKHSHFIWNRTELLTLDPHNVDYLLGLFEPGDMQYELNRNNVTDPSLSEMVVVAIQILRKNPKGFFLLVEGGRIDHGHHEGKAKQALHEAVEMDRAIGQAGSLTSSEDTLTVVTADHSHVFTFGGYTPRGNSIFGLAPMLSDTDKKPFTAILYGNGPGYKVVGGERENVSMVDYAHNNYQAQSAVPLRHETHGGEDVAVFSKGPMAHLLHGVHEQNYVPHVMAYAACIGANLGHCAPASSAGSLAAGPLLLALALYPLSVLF
# PMI act = increases human mannose-6-phosphate isomerase activity. AID 1214. 0.005% of 190,000 active. activation factor at 20 µM. purified human PMI, coupled resazurin fluorescence, 20 min; active compounds read high; 1 = vehicle control, 0 substrate-free wells. P34949;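 active means activation factor of 2 or more at 20 µM, relative to plate controls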
# TNAP act hiacc = TNAP (human) activation, high acceptor | AID 1136 | activation factor at 20 µM | purified TNAP, CDP-star luminescence, 1 M DEA, 30 min; active compounds read high; 0 = EDTA background, 1 = DMSO-only activity | 200,000 tested, under 10 active | P05186;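 active means activation factor at least 2 at 20 µM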
#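 Test system – human TNAP · Doses – 20 µM single point · Incubation – 30 min, room temperature · Signal – luminescent substrate turnover signal · Read-out basis – activation factor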
# PMI act hi M6P = increases human PMI activity with near-saturating mannose 6-phosphate; AID 1216; activation factor at 20 µM; coupled PMI enzyme assay, resazurin fluorescence, 20 min; active compounds read high; 1 = untreated enzyme, 0 = substrate-free blank; 0.34% of 190,000 active; P34949;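 active means activation factor of 2 or more at 20 µM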
#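 Test system: human PMI in coupled enzyme assay; Input: PMI at 15 ng/mL final; Medium: HEPES buffer, pH 7.4; Schedule: 20 min incubation at room temperature; Technique: resorufin fluorescence at Ex 544/Em 590 nm; Compound: 20 µM single dose; Probe or stimulus: Near-saturating mannose-6-phosphate, 1.0 mM.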
# TNAP inh noacc = TNAP (human) inhibition, acceptor-free conditions; purified TNAP, CDP-star luminescence, 30 min; inhibition, % at 20 µM; 0.26% of 200,000 active; AID 1012;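 active means tissue-nonspecific alkaline phosphatase inhibition above about 50% at 20 µM in the single-dose screen, limit read from the data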;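 further: 0% = DMSO negative control and 100% = EDTA positive control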
# * hit, by the source's call; . = not tested or not shown.
SMILES,TNAP inh hiacc,PMI act,TNAP act hiacc,PMI act hi M6P,TNAP inh noacc
Cc1cc(NC(=O)COC(=O)c2n[nH]c3ccccc23)no1,-3.7,1,1,0.9,52.0*
C/C(=N\Nc1ccc(F)cc1F)c1ccccc1O,-4.3,1.7,1,2.3*,-11.4
Cc1ccc2c(CN3CCCc4ccccc43)cc(=O)oc2c1C,-3.3,1.8,1,2.3*,-6.2
CCC1N=C(SC)NC(C)=C1C(=O)c1ccccc1 (configuration not stated),-2.5,1.4,1,1.7,-11.9
CSc1nncn1/N=C/c1ccc([N+](=O)[O-])cc1,1.0,1,1,1,-5.3
O=[N+]([O-])/C(=C\Nc1ccccc1Cl)S(=O)(=O)c1ccccc1,-0.6,1.4,1,2.4*,-6.6
O/N=C/c1cccnc1Sc1ccccc1,-6.9,1,1.1,1,-9.8
COc1cc(/C=C2/C(=O)ON=C2c2ccccc2)ccc1O,37.0,1.1,0.6,1.1,51.6*
CCOC(=O)c1c2c3c(cccc3[nH]c1=O)C(=O)c1ccccc1-2,2.9,1.4,1,1.3,-7.2
CN(C)c1ccc(/C=C/c2ccc3c4ccccc4ccc3[n+]2-c2ccccc2)cc1,69.3*,1.1,0.3,0.9,73.8*
CCCCn1c(N)c(N(CC)C(=O)C(c2ccccc2)c2ccccc2)c(=O)[nH]c1=O,-2.9,1,1,1,-11.2
COc1cc(OC)cc(-c2cc(NC(C)=O)n[nH]2)c1,-4.4,0.8,1,0.9,0.9
CC(C)(C)NC(=O)NC(=O)COC(=O)c1ccc(OC(F)(F)F)cc1,-3.0,0.9,1,1,-16.2
O=C(COC(=O)c1c2c(nc3ccccc13)/C(=C/c1ccco1)CC2)NC1CCCC1,14.3,1.4,0.9,1.6,11.0
COc1ccc(OC)c(/C=N/NC(=O)CC(=O)NCc2ccccc2)c1,-5.4,0.9,1.1,1.1,-7.5
CCN(CC)C(=S)Nc1cc(C(=O)OC)ccc1C(=O)OC,-2.9,0.9,1,0.9,-9.6
CN(C)c1ccc(/C=C(/C(=O)c2ccc(Cl)cc2Cl)n2cncn2)cc1,54.8*,0.9,0.5,1,47.5
CCCCc1c(C)nc2ccc(Br)cc2c1SC(N)N,-0.5,1.7,1,2.2*,12.9
Brc1ccc(-c2nn3c(-c4ccco4)nnc3s2)o1,-1.2,1.1,1,2*,-6.8
COc1ccc(-c2[nH]ncc2C=O)cc1,2.9,1,1,1.1,69.9*
Cc1nn(-c2ccccc2Cl)c(Cl)c1/C=N/Nc1cccc(C(=O)O)c1,2.4,1.5,1,1.9,-2.8
OCCNc1nc(SCc2ccccc2)nc2sc3c(c12)CCC3,0.7,0.8,1,0.9,-2.5
CC(C)=NNc1nc(-c2ccccc2)c(C)s1,0.5,1.1,1,1.3,-8.1
COc1ccccc1-n1c(C)nc2cc(C(=O)NCCN3CCOCC3)ccc21,0.3,1,1,1,-8.7
O=C(NNC(=O)c1ccc(O)cc1O)c1ccc(Cl)cc1,0.0,1,1,1,76.1*
SMILES,TNAP inh hiacc,PMI act,TNAP act hiacc,PMI act hi M6P,TNAP inh noacc
CCOC(=O)c1sc(NC(=O)CSc2n[nH]c(-c3ccccc3)n2)c(C#N)c1C,3.4,0.5,1,0.8,76.4*
Cc1cc(C(=O)Nn2c(-c3ccc(Br)cc3)nc3ccccc3c2=O)ccc1[N+](=O)[O-],-5.0,0.8,1.1,0.9,-9.2
Cc1ccccc1C(=O)NNC(=O)CSc1nc(-c2ccccc2)cc(=O)[nH]1,-4.1,1.1,1,1.1,74.9*
COc1ccc(OCC2c3cc(OC)c(OC)cc3CCN2C(=O)C(C)C)cc1 (configuration not stated),-1.9,0.9,1,0.9,-5.5
CC(=O)Nc1ccc(S(=O)(=O)NCC(=O)OCC(=O)N2CCCc3ccccc32)cc1,4.4,0.9,1,1,-8.3
Cc1ccc(N2C(=O)C3C(C2=O)C(C(=O)c2ccc(Cl)cc2)N2CCCC32)cc1 (configuration not stated),2.8,1.6,1,2*,-5.7
COc1ccc(CNC(=O)COC(=O)c2n[nH]c3ccccc23)cc1OC,1.2,1.2,1,1.2,42.6
O=C(c1n[nH]c2ccccc12)N1CCCCC1,0.3,0.9,1,0.9,82.4*
C/C=C(/C)C(=O)O[C@H]1[C@@H](O)c2c(ccc3ccc(=O)oc23)OC1(C)C,-5.3,1.1,1.1,1.1,-9.3
CC1C(=O)NN=C1C(=O)N/N=C\c1ccc(O)cc1O (configuration not stated),10.7,1,0.9,1.2,72.5*
CC1=NN(c2ccc(N)cc2)C(=O)C1,-3.6,1.6,1,2*,-24.5
CC(=O)N/C(=C/c1ccc2c(c1)OCO2)C(=O)NCc1ccccc1,-0.8,0.9,1,1,66.6*
COc1ccc(/C=N/NC(=O)c2cc(C34CC5CC(CC(C5)C3)C4)[nH]n2)cc1OC,0.0,0.9,1,1,85.9*
O=c1cc(/N=C/c2coc3c(ccc4ccccc43)c2=O)[nH]c(=S)[nH]1,24.0,1,0.8,0.8,53.3*
CC1CCCN(C(=O)COC(=O)c2n[nH]c3ccccc23)C1 (configuration not stated),-0.7,0.9,1,0.8,59.5*
CC(C)CC(NC(N)=O)C(=O)NCCc1ccc(Cl)cc1Cl (configuration not stated),0.6,1,1,1,-4.2
COc1cc(C(=O)Nc2cc(-c3ccccc3)[nH]n2)cc(OC)c1OC,-6.0,1,1.1,1.1,62.9*
CCOC(=O)/C=C(/C)N1N=C(c2ccc(OC)cc2)CC1c1cccc([N+](=O)[O-])c1 (configuration not stated),-0.5,1.6,1,2.3*,-19.1
CCn1c(=S)ccc2ccc(OC)cc21,-5.3,1.6,1.1,2*,-14.8
CCOC(=O)N1CCN(C(=O)c2noc(C(C)C)c2[N+](=O)[O-])CC1,-3.1,1.1,1,1.1,-0.3
Oc1ccc(/C=N/Nc2cc(N3CCOCC3)nc(N3CCOCC3)n2)cc1O,9.4,0.2,0.9,0.4,67.2*
COc1ccc(-c2nc3n(n2)C(=O)CC(c2ccco2)S3)cc1 (configuration not stated),0.1,1.1,1,1.3,75.5*
Cc1nn(C(=O)c2ccccc2)c2c1C(=O)CC(C)(C)C2,0.6,1,1,1,55.6*
COc1cc(-c2nnc(SCC(=O)NC3CCS(=O)(=O)C3)o2)cc(OC)c1OC (configuration not stated),-6.3,1.1,1.1,1.1,-43.7
CCOC(=O)Cn1cnc2c(cnn2-c2ccc(Cl)cc2)c1=O,-6.1,1,1.1,1,-9.8
Cc1cc(C)n(CCN(C)Cc2cn[nH]c2-c2ccc(F)cc2F)n1,-8.1,0.9,1.1,0.9,45.5
O=C(N/N=C/c1ccncc1)c1cccc(N/N=C/c2ccncc2)c1,-4.5,1.4,1,1.2,-14.5

# Screens as filed in PubChem BioAssay.
